Active and inactive are the calls of the source. The calls are words filed in the database; no cut-off is given here.

Series [1] concerns A549. Kind of series: Cytotoxicity in human A549 cells by SRB assay. The series is classed as functional, cell-based.
Series [2] can be described thus: Cytotoxicity in human SKOV3 cells by SRB assay. To be noted: SK-OV-3. The series is classed as functional, cell-based.
Series [3] concerns BV-2. The experiment in a line: Antiinflammatory activity in mouse BV2 cells assessed as inhibition of LPS-induced NO production after 24 hrs by Griess assay. Format: functional, cell-based. In a few lines:
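BV2 microglia seeded at 4 × 10^4 cells/well, given compound at various concentrations with LPS (100 ng/mL), incubated 24 h. Nitrite in the medium read with Griess reagent (0.1% N-1-naphthylethylenediamine dihydrochloride, 1% sulfanilamide in 5% phosphoric acid, equal volume of supernatant), absorbance at 570 nm after 10 min. Sodium nitrite standard curve. IC50 derived. L-NMMA positive control.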

The nature of series [4]: Cytotoxicity in human HCT116 cells by SRB assay. The series is classed as functional, cell-based. The conditions noted are these: HCT-116.
Series [5] deals with SK-MEL-2. Kind of series: Cytotoxicity in human SK-MEL-2 cells by SRB assay. The series is classed as functional, cell-based.
Series [6] relates to C6. Kind of series: Neuroprotective activity in rat C6 cells assessed as induction of NGF release at 20 uM after 24 hrs by ELISA. The series is classed as functional. In a few lines: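 C6 glioma cells seeded at 1 × 10^5 cells/well. After 24 h, treated with compound at 20 μM in serum-free DMEM for a further 24 h. NGF secreted into the conditioned medium quantified by ELISA and expressed as % of untreated control (100%). 6-Shogaol positive control. Means ± SD of three independent experiments run in triplicate.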

A short description of series [7]: Cytotoxicity in rat C6 cells assessed as cell viability at 20 uM after 24 hrs by MTT assay. The series is classed as cell-based. The conditions noted are these: read-out: Activity. The method in brief: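 C6 glioma cells seeded at 1 × 10^5 cells/well. After 24 h, switched to serum-free DMEM with compound at 20 μM for a further 24 h. Viability by MTT, expressed as % of untreated control. Means ± SD of three independent experiments.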

With `CO[C@]12C(=O)C[C@@H]3[C@](C)(CCC[C@@]3(C)C(=O)O)[C@H]1CC[C@@]1(C(C)C)O[C@@H]21`, the IC50 in series [1], in series [2], in series [4] and in series [5] was > 10 µM throughout. For the same compound, in series [3], the inhibition result was “inactive”.
In the case of `CC(C)c1ccc2c(c1)C(=O)C[C@H]1[C@](C)(C(=O)O)CCC[C@]21C`, the IC50 in series [1], in series [2], in series [4] and in series [5] was > 10 µM each time. Moreover, the Activity in series [6] is 201.8%. The inhibition entry in series [3] is “inactive”. Moreover, the viability at 24 h, 20 µM in series [7] was determined as 104%.
As for `CC(C)[C@]12C=C3[C@H](O)C[C@H]4[C@](C)(C(=O)O)CCC[C@]4(C)[C@@]3(CC1)OO2`, the IC50 in series [1], in series [2], in series [4] and in series [5] was > 10 µM in each case. For the same compound, the inhibition entry in series [3] was “inactive”.
In the case of `CC(C)[C@]1(O)C=C2C(=O)C[C@@H]3[C@](C)(CCC[C@@]3(C)C(=O)O)[C@H]2CC1`, the IC50 in series [1], in series [2], in series [4] and in series [5] was > 10 µM throughout. In series [6], the Activity is 175.6%. Also, the inhibition entry in series [3] was “inactive”. Also, in series [7], the viability at 24 h, 20 µM is 94.5%.
For `CC(C)c1ccc2c(c1)[C@H](O)C[C@H]1C(C)(C)CCC[C@]21C`, the IC50 in series [1], in series [2], in series [4] and in series [5] was > 10 µM each time. For the same compound, the inhibition entry in series [3] is “inactive”.
With `CC(C)[C@]12O[C@H]1C[C@H]1C(=CC[C@@H]3[C@]1(C)CCC[C@@]3(C)C(=O)O)[C@H]2O`, the IC50 in series [1], in series [2], in series [4] and in series [5] was > 10 µM throughout. In addition, the Activity in series [6] amounted to 193.9%. For the same compound, the inhibition entry in series [3] is “inactive”. For the same compound, the viability at 24 h, 20 µM in series [7] is 73.1%.
Regarding `CC(C)C1=C[C@@]23CC[C@@H]4[C@](C)(CCC[C@@]4(C)C(=O)O)[C@H]2C[C@@H]1OO3`, the IC50 in series [1], in series [2], in series [4] and in series [5] was > 10 µM throughout. Also, the Activity in series [6] worked out at 153%. The inhibition entry in series [3] is “inactive”. For the same compound, in series [7], the viability at 24 h, 20 µM was 102%.
In the case of `CC(C)c1ccc2c(c1)[C@H](O)C[C@H]1[C@](C)(COC(=O)CCC(=O)O)CCC[C@]21C` [ABIESADINE F], the IC50 in series [1], in series [2], in series [4] and in series [5] was > 10 µM throughout. In series [6], the Activity turned out to be 142.2%. Also, the inhibition entry in series [3] was “inactive”. In series [7], the viability at 24 h, 20 µM is 98.2%.
Turning to `CC(C)(O)c1ccc2c(c1)CC[C@H]1[C@](C)(C(=O)O)CCC[C@]21C`, the IC50 in series [1], in series [2], in series [4] and in series [5] was > 10 µM throughout. The Activity in series [6] was found to be 152.9%. Also, in series [3], the inhibition result was “inactive”. Besides, the viability at 24 h, 20 µM in series [7] was determined as 94.3%.
Turning to `CC(C)[C@]12O[C@H]1CC1=C(CC[C@H]3[C@](C)(C(=O)O)CCC[C@]13C)[C@H]2O`, the IC50 in series [1], in series [2], in series [4] and in series [5] was > 10 µM in each case. Moreover, the inhibition entry in series [3] is “inactive”.
For the compound `CC(=O)OC[C@]1(C)CCC[C@]2(C)c3ccc(C(C)(C)O)cc3CC[C@@H]12`, the IC50 in series [1], in series [2], in series [4] and in series [5] was > 10 µM each time. Also, the Activity in series [6] is recorded as 171.3%. The inhibition entry in series [3] is “inactive”. Besides, the viability at 24 h, 20 µM in series [7] was 85.5%.
For `CC(C)c1ccc2c(c1)[C@@H](O)C[C@H]1[C@](C)(C(=O)O)CCC[C@]21C`, the IC50 in series [1], in series [2], in series [4] and in series [5] was > 10 µM in each case. Besides, the Activity in series [6] stood at 165.1%. The inhibition result in series [3] is “inactive”. For the same compound, the viability at 24 h, 20 µM in series [7] is 96.2%.
For the compound `CO[C@@]1(C(C)C)C=C2[C@H](O)C[C@@H]3[C@](C)(CCC[C@@]3(C)C(=O)O)[C@H]2CC1`, the IC50 in series [1], in series [2], in series [4] and in series [5] was > 10 µM each time. Moreover, the Activity in series [6] was 169.4%. Moreover, the inhibition result in series [3] was “inactive”. In addition, the viability at 24 h, 20 µM in series [7] worked out at 78.1%.
For `CC(C)(O)[C@]12O[C@H]1C[C@H]1C(=CC[C@@H]3[C@]1(C)CCC[C@@]3(C)C(=O)O)[C@H]2O`, the IC50 in series [1], in series [2], in series [4] and in series [5] was > 10 µM each time. Besides, in series [6], the Activity is reported as 158.6%. Besides, the inhibition result in series [3] was “inactive”. Moreover, the viability at 24 h, 20 µM in series [7] stood at 92.5%.
As for `CC(C)[C@@]12CC[C@@H]3[C@@]4(C)CCC[C@@](C)(C(=O)O)[C@@H]4CC(=O)[C@]3(O)[C@@H]1O2`, the IC50 in series [1], in series [2], in series [4] and in series [5] was > 10 µM in each case. Moreover, the Activity in series [6] is reported as 155%. Moreover, the inhibition result in series [3] was “inactive”. In series [7], the viability at 24 h, 20 µM was found to be 91.4%.
`CC(C)(O)[C@]12O[C@H]1C[C@@H]1[C@@]3(C)CCC[C@@](C)(C(=O)O)[C@@H]3CC[C@@]1(O)[C@H]2O`: the IC50 in series [1], in series [2], in series [4] and in series [5] was > 10 µM each time. Besides, the inhibition result in series [3] was “inactive”.
On to `CC(C)(O)c1ccc2c(c1)C(=O)C[C@H]1[C@](C)(C(=O)O)CCC[C@]21C`, for which the IC50 in series [1], in series [2], in series [4] and in series [5] was > 10 µM each time. Moreover, in series [6], the Activity is on record as 161.7%. The inhibition result in series [3] is “inactive”. Moreover, the viability at 24 h, 20 µM in series [7] was 94.6%.
For the compound `CC(C)(O)[C@]12O[C@H]1C[C@@H]1[C@@]3(C)CCC[C@@](C)(C(=O)O)[C@@H]3CC[C@@]13O[C@H]32`, the IC50 in series [1], in series [2], in series [4] and in series [5] was > 10 µM in each case. In addition, the inhibition result in series [3] was “inactive”.
`CC(C)[C@@]12C=C3[C@H](O)C[C@H]4[C@](C)(C(=O)O)CCC[C@]4(C)[C@]3(CC1)OO2`: the IC50 in series [1], in series [2], in series [4] and in series [5] was > 10 µM each time. Also, the Activity in series [6] stood at 154.3%. For the same compound, the inhibition entry in series [3] is “inactive”. For the same compound, the viability at 24 h, 20 µM in series [7] is 127%.
For the compound `CC(C)c1ccc2c(c1)CC[C@H]1[C@](C)(C(=O)O)CCC[C@]21C` [DEHYDROABIETIC ACID], the IC50 in series [1], in series [2], in series [4] and in series [5] was > 10 µM throughout. Also, in series [6], the Activity came to 170.2%. Also, the inhibition result in series [3] is “inactive”. The viability at 24 h, 20 µM in series [7] came to 92.3%.
With `COc1cc([C@@H]2c3cc4c(cc3[C@@H](O[C@@H]3O[C@@H]5CO[C@@H](C)O[C@H]5[C@H](O)[C@H]3O)[C@H]3COC(=O)[C@H]23)OCO4)cc(OC)c1O` [ETOPOSIDE], the IC50 amounted to 1.4 µM in series [1], 2.6 µM in series [2], 1 µM in series [4] and 1.5 µM in series [5].
With `CO[C@H]1C(=O)C2=C[C@@](O)(C(C)C)CC[C@@H]2[C@@]2(C)CCC[C@@](C)(C(=O)O)[C@H]12`, the IC50 in series [1], in series [2], in series [4] and in series [5] was > 10 µM each time. For the same compound, the Activity in series [6] was 170.2%. For the same compound, the inhibition result in series [3] was “inactive”. The viability at 24 h, 20 µM in series [7] came to 96.2%.
Turning to `CO[C@@]1(C(C)C)C=C2C(=O)C[C@@H]3[C@](C)(CCC[C@@]3(C)C(=O)O)[C@H]2CC1`, the IC50 in series [1], in series [2], in series [4] and in series [5] was > 10 µM in each case. In addition, the inhibition entry in series [3] was “inactive”.
On to `CC(C)[C@]12O[C@H]1C[C@@H]1[C@@]3(C)CCC[C@@](C)(C(=O)O)[C@@H]3CC[C@@]1(O)[C@H]2O`, for which the IC50 in series [1], in series [2], in series [4] and in series [5] was > 10 µM throughout. Moreover, in series [3], the inhibition entry was “inactive”.

(Values after ChEMBL document CHEMBL3797062, “Diterpenes from the Trunk of Abies holophylla and Their Potential Neuroprotective and Anti-inflammatory Activities” (J Nat Prod, 2016).)
